# Assay results reported in PubChem BioAssay AID540339 (Broad Institute, 2011).
# The source made the active and inactive calls.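 The calls were made as follows: active = compounds that lower cell viability signal with a fitted half-maximal concentration within ten times the top tested dose; inconclusive = flat curve inhibiting 30 to 70%, or an unreliable fit; inactive = the rest.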
# Test system: not listed separately
# Test: MALME3 melanoma cell viability loss, dose response, orthogonal assay for MITF inhibitor project, CellTiter-Glo, dry powder samples (AID 540339)
# Details: MALME3 melanoma viability, CellTiter-Glo luminescence, 24 h; at 35 µM (top of the series)
# Summary of the method: (§1)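 Doses – compound dose-response series delivered by pin transfer · Test system – MALME3 melanoma cells · Timing – 24 h compound at 37 °C, then 5 min reagent, RT · Technique – CellTiter-Glo luminescence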
row,Structure (SMILES),"activity change, negative = inhibition"
1,CC1CCCCC1NC(=O)/C(C#N)=C/C=C/c1ccccc1[N+](=O)[O-] (stereo unspecified),2.17% (inactive)

# Test system: MALME3 melanoma viability, CellTiter-Glo luminescence, 24 h
# Test: as above
# Details: not given
# Summary of the method: as §1
row,Structure (SMILES),AC50 [µM]
1,Cc1ccc(C(=O)N/N=C/c2ccc([N+](=O)[O-])s2)cc1,14.8
2,C=CCNC1=C(Cl)C(=O)c2ccccc2C1=O,8.93
3,COc1cc2c(cc1OC)C(c1ccccc1)N(C(=O)CCl)CC2 (stereo unspecified),18
4,CCN(CC)CCNC(=O)c1c(C)n(-c2ccccc2)c2cc(Br)c(OC)cc12,34.1
5,CC1CCN(CC(CS(=O)(=O)c2ccc([N+](=O)[O-])cc2)N2CCC(C)CC2)CC1 (stereo unspecified),18.6
6,N=c1n(CCN2CCCC2)c2ccccc2n1CC(O)c1ccc(Cl)c(Cl)c1 (stereo unspecified),18.6
7,CN(C)CCCNC(=O)/C(=C\c1ccc(-c2ccc(Br)cc2)o1)NC(=O)c1ccccc1,17.4
8,CCN1CCN(C2=C(NS(=O)(=O)c3ccc(Br)cc3)C(=O)c3ccccc3C2=O)CC1,17.7
9,COc1cc(/C=N/NC(N)=O)c(Br)cc1OCC(=O)Nc1ccccc1C,32.8
10,O=C(CNc1cccc2ccccc12)N/N=C/c1ccc([N+](=O)[O-])o1,20
11,O=C(Nc1ccc(N2CCN(C(=O)c3ccccc3)CC2)cc1)c1ccc([N+](=O)[O-])o1,16.7
12,Cc1[nH]c2ccccc2c1C(=O)CCl,31.8
13,COc1ccc(S(=O)(=O)N(C(C)=O)c2ccc(OC(C)=O)c3ccccc23)cc1[N+](=O)[O-],4.21
14,O=C(Nc1ccc(-c2nc3ncccc3o2)cc1)c1ccc([N+](=O)[O-])o1,14.5
15,CC1CN(C(=O)CCC(=O)NCCCN2CCC(Cc3ccccc3)CC2)c2cc(Cl)ccc2O1 (stereo unspecified),29.9
16,Cc1ccc(C(C)C)c(OCc2nn(CC(=O)c3ccc(Cl)cc3)c3[n+]2CCCCC3)c1,23.1
17,O=c1c(Cl)c2oc3ccccc3nc-2c2ccccc12,18.2
18,Cc1nc2ccccc2n1/N=C/c1ccc([N+](=O)[O-])s1,10.3
19,O=C(COc1ccccc1)N/N=C/c1ccc([N+](=O)[O-])o1,19.1
20,CC1(C)CC(NC(=O)c2ccc(Cl)c(S(=O)(=O)N(Cc3ccccc3)c3ccccc3)c2)CC(C)(C)N1,17.4
21,CC(C)C(CCNC1CCN(C)CC1)c1ccc(Cl)cc1 (stereo unspecified),4.04
22,CCN1CCCC1CNC(=O)c1ccc2c(c1)NC(=O)/C(=C\c1ccc(C)cc1)S2 (stereo unspecified),20
23,CCN1c2ccccc2NC2N=C(OC)C(c3ccccc3)C21 (stereo unspecified),7.91
24,CC1=NNC(=O)/C1=C\c1cn(-c2ccccc2)nc1-c1ccc(F)cc1,36.5
25,O=C(Cn1ncc(Cl)c(Cl)c1=O)N1CCc2ccccc21,5.07
